High-throughput results as filed in PubChem BioAssay.
MC4R barr agon: activates human MC4R beta-arrestin recruitment; U2OS MC4R beta-arrestin complementation, luminescence; percent of melanotan II response, DMSO zero; P32245; 360,000 tested, 0.98% active; activation, % at 8.9 µM;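 active = activation above a per-plate cutoff, the mean activation of sample wells on that plate plus 3 SD, cut at about 8% in these data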
NOD2 RIPK2 PPI: inhibitors of human NOD2-RIPK2 interaction; O43353; CHO BLA complementation NOD2-RIPK2, CCF4 ratio; AID 624267; inhibition, % at 4.98 µM; 360,000 tested, 0.38% active; in the data active = inhibition above about 21%;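 note: 0% = vehicle only and 100% = reference blocker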
TLR4 MyD88 comp: inhibitors of human TLR4-MyD88 binding | HeLa CL3-4 TLR4/MyD88 BLA complementation, FRET ratio | 200,000 tested, 0.18% active | O00206+Q99836 | inhibition, % at 8.4 µM; in the data active = inhibition above about 25%;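 note: 0% = vehicle and 100% = reference inhibitor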
MC4R antag cAMP: blocks human MC4R cAMP signaling. inhibition, % at 6.5 µM. 360,000 tested, 0.48% active. MC4R-expressing cells, MTII-stimulated cAMP, LANCE TR-FRET. P32245;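 active = inhibition above its plate's cutoff, the mean of tested wells on that plate plus 3 SD, cut at about 29% in these data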;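 note: 0% = Melanotan II alone and 100% = Melanotan II plus saturating MCL0020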
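Assay system: U2OS cells stably expressing human melanocortin 4 receptor (MC4R) / Dosing: 6.5 µM / Timing: compound 30 min, challenge 1 h, detection 1 h / Measured by: Eu-cAMP/anti-cAMP TR-FRET, emission 671 nm / Replicates: singlicate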
NTR1 agonist: NTR1 (human) agonism | 330,000 tested, 0.17% active | activation, % at 20 µM | P30989 | NTR1-U2OS beta-arrestin-GFP spot imaging, agonist mode;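 active = activation at or above 40% of the spot to cytoplasm intensity ratio, with at least 20 cells analyzed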;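 note: 0% = DMSO without peptide and 100% = 100 nM NTR1 peptide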
TLR9-MyD88 block: inhibitors of human TLR9-MyD88 binding. CHO BLA complementation TLR9-MyD88, CCF4 FRET ratio. inhibition, % at 4.98 µM. 340,000 tested, 0.21% active. Q9NR96+Q99836. AID 504734;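 active = inhibition above the mean over all tested compounds plus 3 SD, cut at about 21% in these data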;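 note: 0% = DMSO only wells and 100% = clavulanate BLA inhibitor control wells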
NOD2 RIPK2 conf: confirmation of human NOD2-RIPK2 interaction inhibitors. shares compounds with NOD2 RIPK2 PPI. inhibition, % at 4.98 µM. 1,200 tested, 70% active. AID 624370. CHO cells, NOD2-RIPK2 BLA complementation, CCF4 FRET;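 active = mean inhibition across replicates above a set limit taken from the earlier primary screen, cut at about 21% in these data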;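 note: 0% = DMSO-only wells and the high end = clavulanate BLA-blocked wells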
BLA counter: hits BLA reporter in NOD2-RIPK2 inhibitor counterscreen | AID 624371 | CHO BLA reporter, CCF4 FRET ratio | shares compounds with NOD2 RIPK2 PPI | 1,200 tested, 57% active | inhibition, % at 4.98 µM;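 active = mean inhibition above the low-control mean inhibition plus three low-control SD, cut at about 11% in these data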;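 note: 0% = DMSO only wells and 100% = clavulanate high control wells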
* marks the source's active call; other numbers are inactive results; · = not tested or not shown. An excerpt weighted towards active compounds, which were near 1.9% of everything screened.

SMILES	MC4R barr agon	NOD2 RIPK2 PPI	TLR4 MyD88 comp	MC4R antag cAMP	NTR1 agonist	TLR9-MyD88 block	NOD2 RIPK2 conf	BLA counter
Cc1ccccc1NC(=S)NCc1ccc2c(c1)OCO2	1	39*	10	10	-1	8	-2	-3
Cc1c(C(=O)N2CCCC2)oc2c1-c1[nH]ncc1CC2	-1	21*	-9	5	2	0	4	0
COc1c(O)c(=O)n2c3ccccc3c3ccnc1c32	-1	26*	·	5	-1	18	21	18*
Cc1ccc(/C=C2\SC(=S)N(/N=C/c3cc([N+](=O)[O-])ccc3O)C2=O)o1	-2	-3	-4	-2	-1	9	·	·
COc1ccc(CCn2c(C)cc(C(=O)COC(=O)c3cnc(C)cn3)c2C)cc1	0	1	·	-2	0	-13	·	·
O=C(Nn1cnc2ccccc2c1=O)c1ccccc1[N+](=O)[O-]	-1	-4	-2	-5	0	0	·	·
Cc1ccccc1N1CCN(S(=O)(=O)c2ccccc2)CC1	2	0	2	-3	2	3	·	·
COc1ccc(-n2nc(C)c3sc(C)nc3c2=O)cc1	0	8	·	7	0	3	·	·
CC1(C)Cc2c(cnn2-c2ccccc2)C(NC(=O)CCc2ccc(=O)[nH]n2)C1 (stereo not drawn)	-2	-8	·	-1	1	0	·	·
O=C(Nc1cccnc1)c1cc(-c2cccc(Br)c2)nc2ccccc12	3	-6	·	4	10	-2	·	·
COCCn1c(=O)[nH]c2cc(C(=O)Nc3nnc(C)s3)ccc21	-1	94*	·	1	0	-8	-1	-18
N#CC1=C(N)Oc2cc(O)ccc2C1c1cccnc1 (stereo not drawn)	-3	3	-8	4	0	-3	·	·
CCOC(=O)CS(=O)(=O)c1ccccc1	-1	-11	10	-2	-5	-6	·	·
CCSc1nc2cc(OC)c(OC)cc2c(=O)n1CCc1ccccc1	3	1	10	13	8	-6	·	·
COc1ccc(-c2cc(C(=O)NC3CCCCC3)no2)cc1OC	0	58*	·	1	1	-20	6	2
COc1ccc(C(=O)NC2CCCN(Cc3ccc(Cl)cc3)C2)c(OC)c1 (stereo not drawn)	1	0	·	2	2	-2	·	·
CCOc1cc(S(=O)(=O)NCc2ccccc2)c(OCC)cc1-n1cnnn1	0	-3	2	9	4	6	·	·
COC(=O)C[C@@H]1C=C[C@@H](NC(=O)CN(C)C)[C@@H](CO)O1	·	-11	·	·	·	·	·	·
CCn1c(=O)c2cc(C(=O)Nc3ccccc3OC)sc2c2ccccc21	1	-3	·	-11	14	-3	·	·
COc1ccc(NC(=O)Cn2cnc3c(nnn3-c3ccc(C)cc3)c2=O)cc1	·	·	-10	·	2	·	·	·
O=c1ccc2ccccc2c2ccccc12	·	43*	·	·	·	·	41*	-3
Cc1ccc(NC(=O)CN(C)C(=O)CSc2nc3ccccc3c(=O)n2Cc2ccco2)cc1	0	21*	11	0	4	11	17	16*
CCn1ccnc1CNC(=O)c1ccc2oc(CCCc3ccccc3)nc2c1	-4	1	·	-4	0	0	·	·
Cc1cc(NC(=O)CSc2nc3cc(C(=O)NCCCOC(C)C)ccc3c(=O)n2Cc2ccco2)no1	1	30*	2	-16	0	-5	-4	-1
O=S(=O)(Nc1ccc(Cc2ccncc2)cc1)c1cccs1	-1	-29	-6	13	0	-2	·	·
SMILES	MC4R barr agon	NOD2 RIPK2 PPI	TLR4 MyD88 comp	MC4R antag cAMP	NTR1 agonist	TLR9-MyD88 block	NOD2 RIPK2 conf	BLA counter
C=C1C(=O)[C@]23C[C@H]1CCC2[C@@]1(C)C(C[C@@H]3O)[C@](C)(C(=O)OC)CC[C@@H]1O (stereo partly drawn)	·	77*	·	·	·	·	67*	10
Nc1nc2c(c(=O)[nH]1)C(c1ccccc1)C1=C(N2)c2ccccc2C1=O (stereo not drawn)	-4	-9	·	1	0	-10	·	·
CC(C)(C)NC(=O)C(c1cc2ccccc2o1)n1c(=O)c(-c2cc3ccccc3[nH]2)nc2ccccc21 (stereo not drawn)	·	50*	·	·	·	·	46*	70*
O=C(C#Cc1cccc([N+](=O)[O-])c1)c1ccccc1	-3	27*	-1	26	10	7	77*	17*
CN1CCN(c2ccc(C(CC(N)=O)NC(=O)Cc3cccc4ccccc34)cc2[N+](=O)[O-])CC1 (stereo not drawn)	-2	1	·	10	0	-12	·	·
O=C(NCc1ccccn1)[C@@H]1CCCN1C(=O)[C@@H]1CCCN1C(=O)c1cccc(Cl)c1	·	-5	·	·	·	·	·	·
O=CNc1ccc2c3c(cccc13)-c1ccccc1-2	-1	29*	·	7	·	1	24*	38*
CC(=O)Nc1ccc2sn(-c3ccccc3)c(=O)c2c1	-3	30*	·	3	·	5	22*	-4
CN1Cc2c(N3CCOCC3)nc3sc(C(=O)c4ccc(Br)cc4)c(N)c3c2CC1(C)C	7	24*	·	10	8	·	29*	30*
Cc1csc2nc(COC(=O)c3ccc(Cl)c([N+](=O)[O-])c3)cc(=O)n12	-1	-6	·	-45	22	6	·	·
O=[N+]([O-])c1ccc(-c2ccc(S(=O)(=O)NCCN3CCCC3)cc2)cc1	-2	1	-3	-5	0	-17	·	·
CCn1c(NCc2cc(Cl)ccc2O)nc2ccccc21	-1	46*	·	8	6	-5	-1	-1
CCCCCOc1ccc(Br)cc1/C(C)=N/NC1=NCCN1	6	23*	5	-23	10	9	22*	-2
CCOC(=O)C1CCN(Cc2cc(Cl)c3ccccc3c2O)CC1	0	28*	·	-3	11	4	4	5
CCCN(CC(=O)Nc1ccccc1OC)C(=O)c1ccc2[nH]c3c(c2c1)CC(C)CC3 (stereo not drawn)	1	-16	·	6	2	-13	·	·
CN1CCN(c2ccc(NC(=O)c3ccc([N+](=O)[O-])o3)cc2Cl)CC1	-1	23*	·	11	6	9	20	17*
